Measurements from ChEMBL document CHEMBL1126197, “Orally active beta-lactam inhibitors of human leukocyte elastase-1. Activity of 3,3-diethyl-2-azetidinones” (J Med Chem, 1992).

Assays:
[1] = target: T1, Neutrophil elastase (Homo sapiens) (UniProt P08246); assay: elastase inhibitory activity, evaluated for second order rate constant (time-dependent inhibition)
T1 sequence (whole entry): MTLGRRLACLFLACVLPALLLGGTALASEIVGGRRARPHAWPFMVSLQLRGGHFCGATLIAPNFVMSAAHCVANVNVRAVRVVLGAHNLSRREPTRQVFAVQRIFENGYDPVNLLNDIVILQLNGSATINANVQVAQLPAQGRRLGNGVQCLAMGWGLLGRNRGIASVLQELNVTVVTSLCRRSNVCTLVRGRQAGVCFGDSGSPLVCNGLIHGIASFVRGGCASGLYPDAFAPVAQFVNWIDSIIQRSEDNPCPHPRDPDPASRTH
Outline: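 HLE-catalyzed hydrolysis of MeO-Suc-Ala-Ala-Pro-Ala-pNA was followed while enzyme inactivation was monitored for 15 min. Second-order rate constants (kobs/I, M-1 s-1) were derived from this time-dependent inactivation.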

[2] = target: T1, Neutrophil elastase (Homo sapiens); assay: Percent inhibition in elastase-induced lung haemorrhage, when the compound is dosed orally at 30 mg/kg 30 min before challenge by HLE (Human leukocyte elastase); format: functional, organism-based; parameters: dose 30 mg/kg
Outline: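 Anesthetized hamsters received the compound orally 30 min before intratracheal instillation of 50 units HLE. After 3 h, hemoglobin in the lung lavage was measured spectrophotometrically. Percent inhibition of hemorrhage was calculated for the drug-treated group against the vehicle-only group.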

Compound	second order rate constant kobs/[I] [1] [M⁻¹ s⁻¹]	inhibition [2] [%]
CCC1(CC)C(=O)N(C(=O)NCc2ccc(OC)cc2)C1Oc1ccc(C(=O)O)cc1 (configuration not stated)	5200	60
CCC1(CC)C(=O)N(C(=O)NCCCCCCc2ccccc2)C1Oc1ccc(C(=O)O)cc1 (configuration not stated)	5000	14
CCC1(CC)C(=O)N(C(=O)NCc2cccc(C)c2)C1Oc1ccc(C(=O)O)cc1 (configuration not stated)	7000	47
CCC1(CC)C(=O)N(C(=O)NCc2ccco2)C1Oc1ccc(C(=O)O)cc1 (configuration not stated)	5200	58
CCC1(CC)C(=O)N(C(=O)NCCCOc2ccccc2)C1Oc1ccc(C(=O)O)cc1 (configuration not stated)	3500	40
CCC1(CC)C(=O)N(C(=O)NCc2ccc(-c3ccccc3)cc2)C1Oc1ccc(CC(=O)O)cc1 (configuration not stated)	29000	19
CCC1(CC)C(=O)N(C(=O)NCc2ccc(C)c(OC)c2)C1Oc1ccc(C(=O)O)cc1 (configuration not stated)	6500	76
CCC1(CC)C(=O)N(C(=O)NCc2cccc3ccccc23)C1Oc1ccc(C(=O)O)cc1 (configuration not stated)	8400	–
CCC1(CC)C(=O)N(C(=O)NCc2ccsc2)C1Oc1ccc(C(=O)O)cc1 (configuration not stated)	1300	53
CCC1(CC)C(=O)N(C(=O)NCCCCc2ccccc2)C1Oc1ccc(C(=O)O)cc1 (configuration not stated)	9200	35
CCN(Cc1ccccc1)C(=O)N1C(=O)C(CC)(CC)C1Oc1ccc(C(=O)O)cc1 (configuration not stated)	2300	34
CCC1(CC)C(=O)N(C(=O)NCc2ccc(SC)cc2)C1Oc1ccc(C(=O)O)cc1 (configuration not stated)	9400	28
CCC1(CC)C(=O)N(C(=O)NCc2ccc3c(c2)OCO3)C1Oc1ccc(C(=O)O)cc1 (configuration not stated)	5000	10
CCc1ccc(CNC(=O)N2C(=O)C(CC)(CC)C2Oc2ccc(C(=O)O)cc2)cc1 (configuration not stated)	8200	46
CCC1(CC)C(=O)N(C(=O)NCc2cc(C)cc(C)c2)C1Oc1ccc(C(=O)O)cc1 (configuration not stated)	14700	69
CCC1(CC)C(=O)N(C(=O)NCc2ccc(C(=O)O)cc2)C1Oc1ccc(C(=O)O)cc1 (configuration not stated)	2200	25
CCC1(CC)C(=O)N(C(=O)NCC2CCCCC2)C1Oc1ccc(C(=O)O)cc1 (configuration not stated)	1400	0
CCC1(CC)C(=O)N(C(=O)NCc2ccc(O)cc2)C1Oc1ccc(C(=O)O)cc1 (configuration not stated)	3000	–
CCCCNC(=O)N1C(=O)C(CC)(CC)C1Oc1ccc(C(=O)O)cc1 (configuration not stated)	800	45
CCC1(CC)C(=O)N(C(=O)NCc2ccc(N)cc2)C1Oc1ccc(C(=O)O)cc1 (configuration not stated)	1800	2
CCC1(CC)C(=O)N(C(=O)NCc2ccc(OCc3ccccc3)cc2)C1Oc1ccc(C(=O)O)cc1 (configuration not stated)	12000	-9
CCC1(CC)C(=O)N(C(=O)NCc2ccc(-c3ccccc3)cc2)C1Oc1ccc(C(=O)O)cc1 (configuration not stated)	23200	24
CCC1(CC)C(=O)N(C(=O)NCCc2ccccc2)C1Oc1ccc(C(=O)O)cc1 (configuration not stated)	1300	33
CCC1(CC)C(=O)N(C(=O)NCc2ccc(OC)c(C)c2)C1Oc1ccc(C(=O)O)cc1 (configuration not stated)	13100	64
CCCCCCCCCNC(=O)N1C(=O)C(CC)(CC)C1Oc1ccc(C(=O)O)cc1 (configuration not stated)	8300	–
CCC1(CC)C(=O)N(C(=O)NCc2ccc3ccccc3c2)C1Oc1ccc(C(=O)O)cc1 (configuration not stated)	21300	37
CCC1(CC)C(=O)N(C(=O)NCc2cccs2)C1Oc1ccc(C(=O)O)cc1 (configuration not stated)	4900	52
CCC1(CC)C(=O)N(C(=O)NCc2ccc(N(C)C)cc2)C1Oc1ccc(C(=O)O)cc1 (configuration not stated)	10000	25

Now from value to molecule:

second order rate constant kobs/[I] [1] [M⁻¹ s⁻¹]	inhibition [2] [%]	Compound
3200	71	CCC1(CC)C(=O)N(C(=O)NCc2ccccc2)C1Oc1ccc(CC(=O)O)cc1 (configuration not stated)
4300	10	CCC1(CC)C(=O)N(C(=O)NCc2ccc(C(N)=O)cc2)C1Oc1ccc(C(=O)O)cc1 (configuration not stated)
4500	12	CCC1(CC)C(=O)N(C(=O)NCCCc2ccccc2)C1Oc1ccc(C(=O)O)cc1 (configuration not stated)
1500	-2	CCC1(CC)C(=O)N(C(=O)NCc2ccccc2O)C1Oc1ccc(C(=O)O)cc1 (configuration not stated)
4800	15	CCC1(CC)C(=O)N(C(=O)NCCCCCc2ccccc2)C1Oc1ccc(C(=O)O)cc1 (configuration not stated)
2100	8	CCC1(CC)C(=O)N(C(=O)NCCC(=O)c2ccccc2)C1Oc1ccc(C(=O)O)cc1 (configuration not stated)
4000	86	CCC1(CC)C(=O)N(C(=O)NCc2ccc(C)cc2)C1Oc1ccc(C(=O)O)cc1 (configuration not stated)
5100	–	CCC1(CC)C(=O)N(C(=O)NCCCC(O)c2ccccc2)C1Oc1ccc(C(=O)O)cc1 (configuration not stated)
700	33	CCC1(CC)C(=O)N(C(=O)NCc2ccccc2C)C1Oc1ccc(C(=O)O)cc1 (configuration not stated)
4500	72	CCC1(CC)C(=O)N(C(=O)NCc2ccc(C)cc2)C1Oc1ccc(CC(=O)O)cc1 (configuration not stated)
21000	52	CCC1(CC)C(=O)N(C(=O)NCc2ccc(C)c(C)c2)C1Oc1ccc(C(=O)O)cc1 (configuration not stated)
1500	45	CCC1(CC)C(=O)N(C(=O)NCc2ccc(C)cc2C)C1Oc1ccc(C(=O)O)cc1 (configuration not stated)
1200	73	CCC1(CC)C(=O)N(C(=O)NCc2ccccc2N)C1Oc1ccc(C(=O)O)cc1 (configuration not stated)
5100	22	CCC1(CC)C(=O)N(C(=O)NCc2ccc([N+](=O)[O-])cc2)C1Oc1ccc(C(=O)O)cc1 (configuration not stated)
2000	0	CCC1(CC)C(=O)N(C(=O)NCCCC(=O)c2ccccc2)C1Oc1ccc(C(=O)O)cc1 (configuration not stated)
3400	30	CCC1(CC)C(=O)N(C(=O)NCCCCOc2ccccc2)C1Oc1ccc(C(=O)O)cc1 (configuration not stated)
5900	37	CCC1(CC)C(=O)N(C(=O)NCc2ccc(C(C)=O)cc2)C1Oc1ccc(C(=O)O)cc1 (configuration not stated)
3400	29	CCC1(CC)C(=O)N(C(=O)NCc2ccc(Cl)cc2)C1Oc1ccc(C(=O)O)cc1 (configuration not stated)
1500	56	CCC1(CC)C(=O)N(C(=O)NCc2ccccc2)C1Oc1ccc(C(=O)O)cc1 (configuration not stated)
2300	4	CCC1(CC)C(=O)N(C(=O)NCc2ccc(F)cc2)C1Oc1ccc(C(=O)O)cc1 (configuration not stated)
